Measured values as given in ChEMBL document CHEMBL1138283, “5'-O-[(N-acyl)sulfamoyl]adenosines as antitubercular agents that inhibit MbtA: an adenylation enzyme required for siderophore biosynthesis of the mycobactins” (J Med Chem, 2007).
Converted amounts (≈) assume the structure as drawn.

Legend:
[1] = target: T1, Salicyl-AMP ligase / salicyl-S-ArCP synthetase (Mycobacterium tuberculosis, UniProt P71716); assay: Inhibition of Mycobacterium tuberculosis recombinant MbtA expressed in Escherichia coli by ATP/PPi exchange assay; details: read-out: Ki app
T1 sequence (P71716 whole entry): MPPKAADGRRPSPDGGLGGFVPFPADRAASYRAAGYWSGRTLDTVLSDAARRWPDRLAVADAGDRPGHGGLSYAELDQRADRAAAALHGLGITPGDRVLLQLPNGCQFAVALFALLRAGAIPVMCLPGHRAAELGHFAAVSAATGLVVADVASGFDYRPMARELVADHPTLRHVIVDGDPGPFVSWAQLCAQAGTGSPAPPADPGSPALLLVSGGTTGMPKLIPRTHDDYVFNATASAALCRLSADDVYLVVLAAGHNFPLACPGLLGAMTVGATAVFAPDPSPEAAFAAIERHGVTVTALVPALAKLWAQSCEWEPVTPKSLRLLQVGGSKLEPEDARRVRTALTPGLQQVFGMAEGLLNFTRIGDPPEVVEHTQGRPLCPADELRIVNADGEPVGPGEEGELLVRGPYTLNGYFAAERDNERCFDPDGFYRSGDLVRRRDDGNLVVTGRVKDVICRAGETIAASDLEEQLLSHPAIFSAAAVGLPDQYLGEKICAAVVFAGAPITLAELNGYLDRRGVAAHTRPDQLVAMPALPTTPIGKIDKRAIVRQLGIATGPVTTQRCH
In short: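 Recombinant MbtA expressed in E. coli, 7 nM, at 37 °C in 75 mM Tris-HCl pH 7.5, 10 mM MgCl2, 2 mM DTT, 250 μM salicylic acid, 10 mM ATP, 1 mM PPi. Reaction started with [32P]PPi, five inhibitor concentrations, in duplicate. Initial rates (≤10% reaction) measured. Quenched with HClO4/PPi/charcoal; charcoal-bound [32P]ATP counted by scintillation. Apparent Ki from Hill or Morrison (tight-binding) fits.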

[2] = system: Mycobacterium tuberculosis; assay: Antimycobacterial activity against Mycobacterium tuberculosis H37Rv in iron deficient GAST medium; assay type: functional
In short: (§1)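 Broth microdilution MIC against M. tuberculosis H37Rv in iron-deficient GAST, or GAST supplemented with 200 μM FeCl3 (iron-rich). Compounds added from DMSO stocks; DMSO-only wells as negative control, isoniazid as positive control. Initial density 10^4–10^5 cells/assay, 37 °C, growth read as OD620 at 10–14 days. Run in quadruplicate; reported as MIC99.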

[3] = system: Mycobacterium tuberculosis; assay: Antimycobacterial activity against Mycobacterium tuberculosis H37Rv in iron rich GAST medium; assay type: functional; in short: as §1

Row | SMILES | Ki [1] [nM] | MIC99 [2] [µM] | MIC99 [3] [µM]
1 | Nc1ncnc2c1ncn2[C@@H]1O[C@H](COS(=O)(=O)NC(=O)c2ccccc2F)[C@@H](O)[C@H]1O | 38 | 12.5 (≈ 5.86 µg/mL) | 50 (≈ 23.4 µg/mL)
2 | Nc1ncnc2c1ncn2[C@@H]1O[C@H](COS(=O)(=O)NC(=O)c2ccccc2Cl)[C@@H](O)[C@H]1O | 18100 | > 200 | > 200
3 | Nc1ncnc2c1ncn2[C@@H]1O[C@H](COS(=O)(=O)NC(=O)c2cccc(Cl)c2O)[C@@H](O)[C@H]1O | 61 | 50 (≈ 25 µg/mL) | > 200
4 | Nc1ncnc2c1ncn2[C@@H]1O[C@H](COS(=O)(=O)NC(=O)c2ccc(Cl)cc2O)[C@@H](O)[C@H]1O | 12 | 12.5 (≈ 6.26 µg/mL) | 50 (≈ 25 µg/mL)
5 | Nc1ncnc2c1ncn2[C@@H]1O[C@H](COS(=O)(=O)NC(=O)c2cc(Cl)ccc2O)[C@@H](O)[C@H]1O | 20 | 12.5 (≈ 6.26 µg/mL) | 50 (≈ 25 µg/mL)
6 | Nc1ncnc2c1ncn2[C@@H]1O[C@H](COS(=O)(=O)NC(=O)c2ccc(F)cc2O)[C@@H](O)[C@H]1O | 12 | 0.098 (≈ 0.0475 µg/mL) | 0.39 (≈ 0.189 µg/mL)
7 | Nc1ncnc2c1ncn2[C@@H]1O[C@H](COS(=O)(=O)NC(=O)c2ccc(Br)cc2O)[C@@H](O)[C@H]1O | 21 | 6.25 (≈ 3.41 µg/mL) | 50 (≈ 27.3 µg/mL)
8 | Cc1ccc(C(=O)NS(=O)(=O)OC[C@H]2O[C@@H](n3cnc4c(N)ncnc43)[C@H](O)[C@@H]2O)c(O)c1 | 14 | 1.56 (≈ 0.75 µg/mL) | 25 (≈ 12 µg/mL)
9 | Nc1ncnc2c1ncn2[C@@H]1O[C@H](COS(=O)(=O)NC(=O)c2ccc(C(F)(F)F)cc2O)[C@@H](O)[C@H]1O | 4380 | > 200 | > 200
10 | Nc1ccc(C(=O)NS(=O)(=O)OC[C@H]2O[C@@H](n3cnc4c(N)ncnc43)[C@H](O)[C@@H]2O)c(O)c1 | 40 | 1.56 (≈ 0.751 µg/mL) | 25 (≈ 12 µg/mL)
11 | Nc1ncnc2c1ncn2[C@@H]1O[C@H](COS(=O)(=O)NC(=O)c2c(O)cccc2F)[C@@H](O)[C@H]1O | 7.3 | 0.78 (≈ 0.378 µg/mL) | 3.13 (≈ 1.52 µg/mL)
12 | Nc1ncnc2c1ncn2[C@@H]1O[C@H](COS(=O)(=O)NC(=O)c2cccc(O)c2O)[C@@H](O)[C@H]1O | 137 | > 200 | > 200
13 | Nc1ncnc2c1ncn2[C@@H]1O[C@H](COS(=O)(=O)NC(=O)c2ccc(O)c(O)c2)[C@@H](O)[C@H]1O | > 100000 | > 200 | > 200
14 | Nc1ncnc2c1ncn2[C@@H]1O[C@H](COS(=O)(=O)NC(=O)c2ccc[nH]c2=O)[C@@H](O)[C@H]1O | 3700 | > 200 | > 200
15 | Nc1ncnc2c1ncn2[C@@H]1O[C@H](COS(=O)(=O)NC(=O)c2cccnc2F)[C@@H](O)[C@H]1O | 2900 | > 200 | > 200
16 | Nc1ncnc2c1ncn2[C@@H]1O[C@H](COS(=O)(=O)NC(=O)c2cccnc2Cl)[C@@H](O)[C@H]1O | 175 | 12.5 (≈ 6.07 µg/mL) | 50 (≈ 24.3 µg/mL)
17 | Nc1ncnc2c1ncn2[C@@H]1O[C@H](COS(=O)(=O)NC(=O)N2CCOCC2)[C@@H](O)[C@H]1O | > 100000 | > 200 | > 200
18 | Nc1ncnc2c1ncn2[C@@H]1O[C@H](COS(=O)(=O)NC(=O)C2CCCC2)[C@@H](O)[C@H]1O | 49800 | > 200 | > 200
19 | Nc1ncnc2c1ncn2[C@@H]1O[C@H](COS(=O)(=O)NC(=O)C2CCCCC2)[C@@H](O)[C@H]1O | 17300 | > 200 | > 200
20 | CC(=O)NS(=O)(=O)OC[C@H]1O[C@@H](n2cnc3c(N)ncnc32)[C@H](O)[C@@H]1O | > 100000 | > 200 | > 200
21 | COC(=O)NS(=O)(=O)OC[C@H]1O[C@@H](n2cnc3c(N)ncnc32)[C@H](O)[C@@H]1O | 2500 | > 200 | > 200
22 | Nc1ncnc2c1ncn2[C@@H]1O[C@H](COS(=O)(=O)NC(=O)Cc2ccccc2)[C@@H](O)[C@H]1O | > 100000 | > 200 | > 200
23 | [N-]=[N+]=Nc1c(F)c(F)c(C(=O)NS(=O)(=O)OC[C@H]2O[C@@H](n3cnc4c(N)ncnc43)[C@H](O)[C@@H]2O)c(F)c1F | > 100000 | > 200 | > 200
24 | Nc1ncnc2c1ncn2[C@@H]1O[C@H](CNC(=O)c2coc3ccccc3c2=O)[C@@H](O)[C@H]1O | > 100000 | 12.5 (≈ 5.48 µg/mL) | 50 (≈ 21.9 µg/mL)
25 | Nc1ncnc2c1ncn2[C@@H]1O[C@H](CNS(=O)(=O)NC(=O)c2ccccc2O)[C@@H](O)[C@H]1O | – | – | 0.39 (≈ 0.182 µg/mL)
26 | Nc1ncnc2c1ncn2[C@@H]1O[C@H](CNC(=O)NC(=O)c2ccccc2O)[C@@H](O)[C@H]1O | 1250 | 200 (≈ 85.9 µg/mL) | > 200
27 | Nc1ccccc1C(=O)NS(=O)(=O)OC[C@H]1O[C@@H](n2cnc3c(N)ncnc32)[C@H](O)[C@@H]1O | 770 | > 200 | > 200
28 | Nc1ncnc2c1ncn2[C@@H]1O[C@H](COS(=O)(=O)NC(=O)c2ccccc2)[C@@H](O)[C@H]1O | 92 | 12.5 (≈ 5.63 µg/mL) | 50 (≈ 22.5 µg/mL)
29 | Nc1ncnc2c1ncn2[C@@H]1O[C@H](COS(=O)(=O)NC(=O)c2ccccc2[N+](=O)[O-])[C@@H](O)[C@H]1O | 7320 | > 200 | > 200
30 | Nc1ncnc2c1ncn2[C@@H]1O[C@H](COS(=O)(=O)NC(=O)[C@@H](N)Cc2ccccc2)[C@@H](O)[C@H]1O [PHESA] | 36500 | > 200 | > 200
